{
  "source": "ChEMBL document CHEMBL2380294",
  "about": "“Design, synthesis and biological activity of multifunctional α,β-unsaturated carbonyl scaffolds for Alzheimer's disease” (Bioorg Med Chem Lett, 2013)",
  "key": {"Cholinesterase": {"target": "Cholinesterase (Homo sapiens, UniProt P06276)", "sequence (P06276 whole entry)": "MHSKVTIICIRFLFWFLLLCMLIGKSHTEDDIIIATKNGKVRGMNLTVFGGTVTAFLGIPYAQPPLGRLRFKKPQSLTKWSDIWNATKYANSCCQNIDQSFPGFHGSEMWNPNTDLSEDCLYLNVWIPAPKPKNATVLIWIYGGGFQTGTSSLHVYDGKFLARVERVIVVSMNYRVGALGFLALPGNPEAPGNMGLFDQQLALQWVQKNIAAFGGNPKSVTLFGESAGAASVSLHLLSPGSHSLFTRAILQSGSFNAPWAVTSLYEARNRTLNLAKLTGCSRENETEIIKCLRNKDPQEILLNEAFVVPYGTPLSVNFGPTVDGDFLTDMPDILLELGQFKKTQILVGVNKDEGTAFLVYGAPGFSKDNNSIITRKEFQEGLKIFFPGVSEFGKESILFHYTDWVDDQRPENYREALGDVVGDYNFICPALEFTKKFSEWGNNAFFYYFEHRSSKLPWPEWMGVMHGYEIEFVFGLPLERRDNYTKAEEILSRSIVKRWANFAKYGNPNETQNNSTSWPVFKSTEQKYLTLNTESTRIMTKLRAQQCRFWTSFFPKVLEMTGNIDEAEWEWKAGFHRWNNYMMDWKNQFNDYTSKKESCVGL", "experiment": "Inhibition of BuChE (unknown origin) by Ellman method", "in_short": "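Equine serum BuChE in 0.1 M phosphate buffer pH 8 with 0.34 mM DTNB, 0.02 unit/mL enzyme and 0.55 mM S-butyrylthiocholine chloride. Inhibitor concentration dependence over 0–50 μM. Percent inhibition versus no-inhibitor control used to derive IC50.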"}, "[1]": {"target": "T1, Amyloid-beta precursor protein (Homo sapiens, UniProt P05067)", "T1 sequence (P05067 whole entry)": "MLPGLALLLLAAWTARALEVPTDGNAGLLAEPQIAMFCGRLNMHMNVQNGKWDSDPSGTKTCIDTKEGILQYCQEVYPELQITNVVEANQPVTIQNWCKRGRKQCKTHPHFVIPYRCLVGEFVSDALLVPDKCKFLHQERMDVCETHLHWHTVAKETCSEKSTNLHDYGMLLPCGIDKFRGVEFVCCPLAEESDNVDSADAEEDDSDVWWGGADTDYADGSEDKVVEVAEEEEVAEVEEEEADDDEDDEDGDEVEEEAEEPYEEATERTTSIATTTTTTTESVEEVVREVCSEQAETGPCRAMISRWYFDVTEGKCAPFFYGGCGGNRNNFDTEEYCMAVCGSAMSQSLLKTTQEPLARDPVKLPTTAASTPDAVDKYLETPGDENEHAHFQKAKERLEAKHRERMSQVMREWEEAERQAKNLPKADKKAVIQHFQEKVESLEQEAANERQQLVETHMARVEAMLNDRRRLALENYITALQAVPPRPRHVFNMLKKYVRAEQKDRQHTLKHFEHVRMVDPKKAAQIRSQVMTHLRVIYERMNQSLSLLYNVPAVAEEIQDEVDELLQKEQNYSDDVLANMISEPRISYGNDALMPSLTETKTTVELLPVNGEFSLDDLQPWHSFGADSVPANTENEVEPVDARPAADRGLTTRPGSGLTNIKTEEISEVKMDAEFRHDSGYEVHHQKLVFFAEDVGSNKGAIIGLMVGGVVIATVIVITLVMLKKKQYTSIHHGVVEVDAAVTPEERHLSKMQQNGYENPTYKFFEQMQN", "experiment": "Inhibition of amyloid beta (1 to 42) (unknown origin) oligomer dissociation at 50 uM after 16 to 18 hrs by ELISA", "in_short": "(§1)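 Disaggregated biotinyl-Aβ(1-42) was diluted in PBS (pH 7.5) to 33.7 nM monomer to preform oligomers. Oligomers (16.8 nM, in PBS + 0.3% Tween 20) were combined with PBS containing the compound and 1% DMSO. The mixture was shaken at 150 rpm at room temperature for 16-18 h. Remaining oligomers were captured on NeutrAvidin and measured by SA-HRP/TMB at OD450.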"}, "[2]": {"target": "T1, Amyloid-beta precursor protein", "experiment": "Inhibition of amyloid beta (1 to 42) (unknown origin) oligomer assembly at 50 uM after 30 mins by biotinyl-streptavidin assay", "in_short": "(§2)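 Biotinyl-Aβ(1-42) was dried from HFIP, disaggregated with TFA for 10 min at room temperature, and taken up in DMSO (500 nM). Monomer was mixed into PBS containing the compound and 1% DMSO at ambient temperature. After 30 min, 0.3% Tween 20 stopped assembly. Oligomers were captured on NeutrAvidin, detected with SA-HRP and TMB, and read at OD450. Solvent control = 100%.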"}, "[3]": {"target": "T1, Amyloid-beta precursor protein", "experiment": "Inhibition of amyloid beta ((1 to 42) (unknown origin) oligomer assembly after 30 mins by biotinyl-streptavidin assay", "in_short": "as §2"}, "[4]": {"target": "T1, Amyloid-beta precursor protein", "experiment": "Inhibition of amyloid beta (1 to 42) (unknown origin) oligomer dissociation after 16 to 18 hrs by ELISA", "in_short": "as §1"}, "[5]": {"target": "T1, Amyloid-beta precursor protein", "experiment": "Inhibition of amyloid beta (1 to 40) (unknown origin) fibril formation assessed as shorter assemblies at 10 uM after 6 days by atomic force microscopy relative to control"}, "Acetylcholinesterase": {"target": "Acetylcholinesterase (Homo sapiens, UniProt P22303)", "sequence (P22303 whole entry)": "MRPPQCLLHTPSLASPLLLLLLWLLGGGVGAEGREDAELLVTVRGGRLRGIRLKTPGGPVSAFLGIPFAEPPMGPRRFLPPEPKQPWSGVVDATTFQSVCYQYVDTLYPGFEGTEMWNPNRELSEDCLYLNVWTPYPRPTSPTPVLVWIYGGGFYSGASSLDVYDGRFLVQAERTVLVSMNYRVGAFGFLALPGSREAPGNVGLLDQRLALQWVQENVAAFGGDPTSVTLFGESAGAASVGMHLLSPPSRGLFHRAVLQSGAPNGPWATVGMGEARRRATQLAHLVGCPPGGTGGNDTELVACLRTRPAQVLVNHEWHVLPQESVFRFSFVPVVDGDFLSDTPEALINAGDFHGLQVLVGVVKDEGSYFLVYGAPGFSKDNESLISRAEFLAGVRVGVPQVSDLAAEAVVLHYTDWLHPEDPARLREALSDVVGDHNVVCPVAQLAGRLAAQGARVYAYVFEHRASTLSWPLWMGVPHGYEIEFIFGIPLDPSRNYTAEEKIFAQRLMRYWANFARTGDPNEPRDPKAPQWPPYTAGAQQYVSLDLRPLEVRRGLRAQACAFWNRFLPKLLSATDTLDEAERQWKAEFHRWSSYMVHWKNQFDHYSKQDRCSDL", "experiment": "Inhibition of AChE (unknown origin) by Ellman method"}},
  "note": "The source made the active and inactive calls. The calls are words filed in the database; no cut-off is given here.",
  "data": [
    {"molecule": "CCN(CC)Cc1cccc(C(=O)/C=C/c2ccc(-c3ccccc3)cc2)c1", "values": [
      {"measurement": "IC50", "setting": "Cholinesterase", "result": 8.27, "unit": "µM"}
    ]},
    {"molecule": "COc1ccc2cc(C(=O)CN3CCN(c4ccccn4)CC3)c(=O)oc2c1", "values": [
      {"measurement": "inhibition", "setting": "[1]", "result": "< 95", "unit": "%"},
      {"measurement": "inhibition", "setting": "[2]", "result": "> 65", "unit": "%"}
    ]},
    {"molecule": "COc1ccc2cc(C(=O)CN3CCC(Cc4ccccc4)CC3)c(=O)oc2c1", "values": [
      {"measurement": "inhibition", "setting": "[1]", "result": "< 95", "unit": "%"},
      {"measurement": "IC50", "setting": "[3]", "result": 36, "unit": "µM"},
      {"measurement": "inhibition", "setting": "[2]", "result": "> 65", "unit": "%"}
    ]},
    {"molecule": "COc1ccc2cc(C(=O)CN3CCC(c4ccccc4)CC3)c(=O)oc2c1", "values": [
      {"measurement": "IC50", "setting": "[4]", "result": 29, "unit": "µM"},
      {"measurement": "inhibition", "setting": "[1]", "result": "< 95", "unit": "%"},
      {"measurement": "IC50", "setting": "[3]", "result": 14, "unit": "µM"},
      {"measurement": "inhibition", "setting": "[2]", "result": "> 65", "unit": "%"}
    ]},
    {"molecule": "COc1ccc2cc(C(=O)CN3CCOCC3)c(=O)oc2c1", "values": [
      {"measurement": "IC50", "setting": "[4]", "result": 5, "unit": "µM"},
      {"measurement": "inhibition", "setting": "[1]", "result": "< 95", "unit": "%"},
      {"measurement": "IC50", "setting": "[3]", "result": 29, "unit": "µM"},
      {"measurement": "inhibition", "setting": "[2]", "result": "> 65", "unit": "%"}
    ]},
    {"molecule": "COc1ccc2cc(C(=O)CN3CCN(Cc4ccccc4)CC3)c(=O)oc2c1", "values": [
      {"measurement": "inhibition", "setting": "[5]", "result": "Active"},
      {"measurement": "inhibition", "setting": "[1]", "result": "< 95", "unit": "%"},
      {"measurement": "IC50", "setting": "[3]", "result": 36, "unit": "µM"},
      {"measurement": "inhibition", "setting": "[2]", "result": "> 65", "unit": "%"},
      {"measurement": "IC50", "setting": "Acetylcholinesterase", "result": 1.76, "unit": "µM"}
    ]},
    {"molecule": "COc1ccc2cc(C(=O)CN3CCN(c4ncccn4)CC3)c(=O)oc2c1", "values": [
      {"measurement": "IC50", "setting": "[4]", "result": 4, "unit": "µM"},
      {"measurement": "inhibition", "setting": "[1]", "result": "< 95", "unit": "%"},
      {"measurement": "IC50", "setting": "[3]", "result": 1, "unit": "µM"},
      {"measurement": "inhibition", "setting": "[2]", "result": "> 65", "unit": "%"}
    ]},
    {"molecule": "COc1ccc2cc(C(=O)CN3CCN(c4ccccc4)CC3)c(=O)oc2c1", "values": [
      {"measurement": "IC50", "setting": "[4]", "result": 6.5, "unit": "µM"},
      {"measurement": "inhibition", "setting": "[1]", "result": "< 95", "unit": "%"},
      {"measurement": "IC50", "setting": "[3]", "result": 21, "unit": "µM"},
      {"measurement": "inhibition", "setting": "[2]", "result": "> 65", "unit": "%"}
    ]}
  ]
}
